# Compound activity (PubChem)
# Only some compounds are listed: those with a hit (about 3.6% of all), similar ones and a draw of the others.
# BB579 growth dn: growth inhibitors of yeast BB579 in restrictive medium, primary screen, yeast lifespan-shortening project, S. cerevisiae; inhibition, % at 10 µM; 140,000 tested, 0.51% active; OD615, 48 h;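 active means inhibition above a set limit, 3 SD over the mean compound inhibition, cut at about 44% in these data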
#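 Material: Saccharomyces cerevisiae DeaD strain BB579, replicative lifespan model yeast; buffer or medium: CSMM-D restrictive synthetic medium containing dextrose (glucose); compound: 10 µM single dose, DMSO 0.25%; timing: 48 h compound exposure at 30 °C after 4 h preincubation; signal: turbidity as optical density at 615 nm; benchmarks: positive control amphotericin B 10 µg/mL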
# Measles CPE: compounds protecting cells from measles virus cytopathic effect, primary screen, measles RdRp inhibitor project, single point, MLSMR library, absorbance; protection (pct of control), % at 4 µM; 140,000 tested, 1.5% active; Measles virus-infected cells, CPE protection; in the data active means protection mostly above about 24%, no sharp cut-off; inactive means mostly below about 26%
# Yeast lifespan up: compounds extending yeast replicative lifespan, primary screen, S. cerevisiae, OD615; S. cerevisiae growth with nicotinamide; deaD strain in restrictive glucose medium; 130,000 tested, 0.68% active; inhibition of the nicotinamide effect, % at 10 µM;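 active means inhibition above a set limit, placed 3 SD over the median of all compounds, cut at about 26% in these data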
#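 assay system = DeaD-strain S. cerevisiae | measured by = absorbance at 615 nm | probe or stimulus = nicotinamide 1.5 mM | buffer or medium = CSMM-D glucose medium, restrictive | times = 48 h at 30 °C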
# Phagocyt inh: inhibitors of macrophage phagocytosis, primary screen, imaging, J774A.1 cells, IgG beads. J774A.1 macrophage IgG-bead phagocytosis. 110,000 tested, 0.07% active. AID 1029, 2008. inhibition, % at 5 µM;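 active means inhibition above the mean of the plate negative controls plus 5 SD, cut at about 13% in these data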;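 further: phagocytic index as fraction of beads internalized from green versus red external bead signal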
# RAM inhibit: inhibitors of the yeast RAM network, primary screen, dse1pr::URA3 reporter, 5-FOA selection. inhibition, % at 50 µM. 190,000 tested, 1.8% active. S. cerevisiae dse1pr::URA3 reporter, 5-FOA growth OD615, 2 d; analog-sensitive cbk1-as2 kinase mutant strain;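 active means inhibition above a set limit, 3 SD over mean compound inhibition, cut at about 8.4% in these data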;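 further: inhibition rescues growth on 5-FOA so higher OD means more RAM inhibition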
# Numbers stand for hits; – = inactive; · = not tested or not shown.
SMILES,BB579 growth dn,Measles CPE,Yeast lifespan up,Phagocyt inh,RAM inhibit
CCN1CCN(c2cc3c(nn2)Oc2ccccc2N3C)CC1,–,–,–,·,–
Cc1c(NS(C)(=O)=O)c(=O)n(-c2ccccc2)n1C,–,55,–,–,–
Cc1cccc(OC(=O)n2c(=S)oc3cc(Cl)ccc32)c1,–,–,64,–,–
COc1ccc(C)cc1NC(=O)Cn1cnc2sc(C)c(S(=O)(=O)N3CCOCC3)c2c1=O,–,–,–,·,–
COc1ccc(Cl)cc1NC(=O)C(C)OC(=O)c1ccc(NS(=O)(=O)c2ccc3[nH]c(=O)[nH]c3c2)cc1 (stereo not given),–,48,–,–,–
COc1ccc(Nc2cnn(-c3nc4ccccc4s3)c(=O)c2Cl)cc1,78,–,–,–,–
Oc1ccc(-c2csc(-c3ccccc3)n2)cc1O,83,–,–,–,–
C(=C\c1nc(N2CCCCCC2)c2ccccc2n1)/c1ccccc1,74,–,–,–,–
CCOC(=O)N=Nc1c(O)n(Cc2ccccc2)c2ccccc12,·,·,·,·,11
COc1ccccc1NS(=O)(=O)c1cccc(NC(=O)Cc2cccs2)c1,–,–,–,–,–
CC(Nc1[nH]c(=O)n(C)c(=O)c1N=O)c1ccccc1 (stereo not given),·,·,·,·,–
COCC[N+]1(C)CCCCC1,·,·,·,·,–
COc1ccc(/C=C2/SC(=O)N(NS(=O)(=O)c3ccccc3)C2=S)cc1OC,–,–,32.2,–,–
O=C(CSc1nnc(Nc2ccccc2F)s1)Nc1cccc(S(=O)(=O)N2CCCCC2)c1,–,–,–,·,10
N=c1c2c(-c3ccccc3)c(-c3ccccc3)n(Cc3ccco3)c2ncn1CCCn1ccnc1,–,–,43,–,–
CC1(C)C(C=C(Cl)Cl)C1C(=O)N1CCN(Cc2ccccc2)CC1 (stereo not given),·,·,·,·,–
COc1ccccc1NC(=O)C1=C(C)NC(SCC(=O)c2ccc(C)cc2)=C(C#N)C1c1ccco1 (stereo not given),–,–,–,–,8.8
CC(C)Cn1c(=O)c(C(=O)Nc2ccccc2S(N)(=O)=O)c(O)c2ccccc21,–,–,–,–,–
CCOC(=O)c1cc2c(=O)n3ccccc3nc2n(C(C)C)c1=NC(=O)c1c(-c2c(F)cccc2Cl)noc1C,–,–,–,–,10
O=C(CN(c1cccc(Cl)c1)S(=O)(=O)c1ccc(Cl)cc1)N1CCc2ccccc2C1,–,–,–,–,–
CC(C)NC(=O)c1ccccc1NC(=O)C1COc2ccccc2O1 (stereo not given),–,–,·,·,–
CCC(C)NC(=O)c1ccccc1NC(=O)C1COc2ccccc2O1 (stereo not given),·,·,·,·,8.8
CCNS(=O)(=O)c1ccc(NC(=O)c2cc(C(F)(F)F)nn2C)cc1,–,101,–,·,–
COc1ccc(-c2nncnn2)cc1,79.2,–,·,·,–
CCOC(=O)c1ccc(NC(=S)NC2CCCC2)cc1,–,44,–,–,–
SMILES,BB579 growth dn,Measles CPE,Yeast lifespan up,Phagocyt inh,RAM inhibit
CN(C)S(=O)(=O)c1ccc(Cl)c(-c2nnc3n2CCCCC3)c1,·,·,·,·,–
COc1cc(COc2ccc3c(C)c(Cc4ccccc4)c(=O)oc3c2C)cc(OC)c1OC,–,28,–,·,–
CCc1nnc(N2C(=O)c3ccc(Oc4ccc([N+](=O)[O-])cc4)cc3C2=O)s1,–,–,52,–,–
COc1ccc(-c2n[nH]c(=S)n2-c2ccc3c(c2)OCCO3)cc1,–,–,–,–,–
COc1ccc(S(=O)(=O)Nc2ccc(N(C)C(C)=O)cc2)cc1,–,–,–,192,–
O=C(CCCc1cccs1)Nc1nccs1,·,·,·,·,–
COc1ccc(/C(O)=C/C(=O)C(=O)Nc2c(C)n(C)n(-c3ccccc3)c2=O)cc1,–,–,73,–,–
COc1ccc(CCNC(=O)Cc2ccc(OCc3ccccc3)c(OC)c2[N+](=O)[O-])cc1OCc1ccccc1,–,–,–,–,9.1
O=C1/C(=C/c2ccccn2)SC(=S)N1NS(=O)(=O)c1ccccc1,·,·,·,·,–
Cc1ccc(OCc2nnc(SCC(=O)c3cccc([N+](=O)[O-])c3)n2C)cc1,–,–,–,–,–
N#C/C(=C\c1ccccc1)C(=O)N(c1ccccn1)C1CCCCC1,–,–,62.9,–,–
Cc1cccc(-n2c(SCC(=O)N3CC(=O)Nc4ccccc43)nc3ccccc3c2=O)c1C,–,–,–,–,9.6
COc1ccc(OC)c(NC(=S)NN2CCOCC2)c1,–,57,–,–,–
Cc1oc2c(CN3CCCC3)c(O)ccc2c(=O)c1Oc1ccccc1Br,–,19,–,·,–
CCOC(=O)c1ccc(Oc2c(C)oc3c(CN4CCN(C)CC4)c(O)ccc3c2=O)cc1,–,–,–,–,–
Cc1cc(NC(=O)CN2C(=O)NC3(CCCCC3C)C2=O)no1 (stereo not given),–,–,–,·,–
Cn1cnc2cc(NC(=O)c3cccs3)ccc21,·,·,·,·,–
O=C(NNC1CC(=O)N(c2ccc(Br)cc2)C1=O)c1ccccn1 (stereo not given),·,·,·,·,–
NC(CCC(=O)O)C12CC3CC(CC(C3)C1)C2 (stereo not given),·,·,·,·,–
CC(C)(C)NC(=O)CN(C(=O)CSc1nnc(COc2ccccc2)o1)c1cccc(F)c1,–,30.6,–,–,–
COc1ccc(-c2noc(CCCOc3ccccc3)n2)cc1OC,–,–,–,–,–
CCS(=O)(=O)c1ccc2oc(SCC(=O)NCCc3ccc(F)cc3)nc2c1,·,·,·,·,–
CN(C)c1nc(N)c2ncc(=S)[nH]c2n1,·,·,·,·,–
Cc1ccc(S(=O)(=O)N2CCCCC2)cc1NC(=O)COC(=O)c1ccc2c(c1)OCO2,–,–,–,–,–
CSc1nsc(/C=C/Nc2ccc(O)cc2C)c1C#N,·,·,·,·,–
SMILES,BB579 growth dn,Measles CPE,Yeast lifespan up,Phagocyt inh,RAM inhibit
O=C(O)CCC(=O)Nc1sc2c(c1C(=O)Nc1ccccc1)CCCCC2,·,·,·,·,–
OCc1ccnc2c(O)cccc12,54,–,–,–,–
O=C(Nc1ccccc1-c1nnc(SCc2ccc(Cl)cc2)o1)c1ccccc1,–,–,–,–,8.4
Cc1ccc(-c2nc(SCC(=O)Nc3cc(S(=O)(=O)N4CCCCC4)ccc3Cl)n[nH]2)cc1,–,–,–,–,9.5
CCOC(=O)N1CCN(c2ccc(C(F)(F)F)cn2)CC1,–,–,–,–,–
C=C(C)COc1ccc(-c2[nH]ncc2-c2ccccc2OC)c(O)c1,90,–,–,–,–
COc1cc2cc(CN(Cc3cccnc3)C(=O)Nc3ccccc3)c(=O)[nH]c2cc1OC,·,·,·,·,–
COc1ccc(OC)c(Nc2nc(N)nc(-c3cc4ccccc4o3)n2)c1,–,–,–,35.9,–
CN(c1ccc(C(=O)NCCSCc2ccccc2)cc1)S(=O)(=O)c1ccccc1,–,–,–,–,–
CN(C(=O)Nc1ccc(Cl)cc1Cl)C1CCCC1,·,·,·,·,–
Oc1ccccc1-c1csc(-c2ccccc2)n1,·,·,·,·,–
